Screening data (PubChem)
Compounds with a hit are over-represented: about 3.8% of the library has one in this group of screens.
Kir21 inh: Kir2.1 (mouse) channel inhibition | P35561 | HEK293-Kir2.1, FluxOR thallium flux fluorescence; hits give low values | B-score at 10 µM | hit rate 0.85% among 310,000 | AID 1672;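 active means fluorescence ratio B-score at or below minus 3 SD of library scores, with starting-brightness B-score within 2 SD, cut at about -4.2 in these data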;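 further: channel flux triggered by added potassium and thallium sulfate stimulus; B-score of peak minus minimum fluorescence over baseline after thallium stimulus; more negative B-score means stronger Kir2.1 block with less thallium influx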
KCNK3 inh: human KCNK3 channel inhibition, primary screen. O14649. CHO-KCNK3 thallium flux, FluxOR fluorescence; hits give low values. B-score at 10 µM. hit rate 0.84% among 340,000. AID 602410;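 active means B-score under library mean minus 4 SD, starting fluorescence ratio at most library mean plus 5 SD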;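 further: more negative B-score means stronger inhibition of thallium flux through KCNK3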
KCNQ1 act: human KCNQ1 channel potentiation or activation. CHO-K1 KCNQ1, thallium flux FluxOR fluorescence; hits give high values. B-score at 10 µM. hit rate 0.35% among 310,000. AID 2648;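 active means fluorescence ratio B-score, a plate-corrected score, at least three library SD, with initial intensity B-score within 5 SD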
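Assay system: CHO-K1 cells stably expressing KCNQ1. Medium: assay buffer for compound exposure, DMSO matched across wells. Timing: 37 °C overnight plating, 90-min dark dye load, 20-min compound pretreatment. Signal: kinetic FluxOR fluorescence, 10 s baseline plus 110 s post-stimulus.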
KCNK9 block: blocks the human KCNK9 two-pore domain potassium channel; HEK293 KCNK9, FluxOR thallium flux fluorescence; hits give low values; B-score at 10 µM; hit rate 1.2% among 310,000; AID 488922;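 active means ratio B-score over 3 SD below the library mean, with starting fluorescence within 5 SD of its mean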;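 further: negative B-score means less thallium flux so channel inhibition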
hERG protect: compounds protecting human hERG from proarrhythmic drug block | CHO-hERG, FluxOR thallium flux, dofetilide IC70 present | activation (rescue from dofetilide block), less the hit threshold, % at 10 µM | Q12809 | hit rate 0.51% among 310,000;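 active means activation above the mean of controls blocked by dofetilide plus 5 SD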;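 further: thallium influx through hERG after potassium depolarization seen as dye fluorescence rise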
KCNQ1 block: human KCNQ1 channel inhibition | P51787 | CHO-K1 KCNQ1, FluxOR thallium flux fluorescence; hits give high values | hit rate 1.3% among 310,000 | B-score at 10 µM;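 active means compounds whose thallium flux B-score, printed positive for inhibition, exceeds three library SD while starting fluorescence stays within three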;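 further: channel opened by potassium depolarization with thallium stimulus after 20 min compound exposure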
KCNQ1 block val: confirmation of human KCNQ1 potassium channel inhibitors; shares compounds with KCNQ1 block; hit rate 93% among 1,600; KCNQ1 cell line, FluxOR thallium flux fluorescence; inhibition, % at 10 µM; AID 588353;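 active means primary screen active, with duplicate mean exceeding buffer control mean plus 3 SD of buffer wells, cut at about 28% in these data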;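 further: 0% = buffer control ratio and 100% = XE991 inhibitor control ratio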
CHO Tl flux: KCNQ1 inhibitor counter-screen hit in parental CHO cells; shares compounds with KCNQ1 block; parental CHO-K1, FluxOR thallium flux fluorescence ratio; hits give low values; zero means no signal rise above baseline; fluorescence ratio (Tl flux) at 10 µM; hit rate 21% among 1,600; AID 588366;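 active means mean of duplicate thallium-flux fluorescence ratios in parental host cells more than 5 SD below the buffer control mean, cut at about 0.38 in these data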;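 further: ratio is peak minus minimum fluorescence divided by baseline fluorescence; actives read low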
KCNQ1 ephys val: confirmation of human KCNQ1 potassium channel inhibitors by electrophysiology; shares compounds with KCNQ1 block; AID 624120; calls only at 10 µM; KCNQ1-CHO cells, automated patch clamp current; hit rate 20% among 490;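 active means KCNQ1 current drop exceeding 3 SD of negative control wells, seen in both duplicate runs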;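 further: steady state current during a 2 s step from -80 to +40 mV; negative values mean current inhibition and positive values mean potentiation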
KCNQ2 inh: KCNQ1 inhibitor that also blocks rat KCNQ2 channel; inhibition, % at 10 µM; KCNQ2 cells, FluxOR thallium flux fluorescence; hit rate 71% among 1,600; shares compounds with KCNQ1 block; AID 651746;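 active means mean percent inhibition of the KCNQ2 thallium signal more than 5 SD above the buffer-only control wells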;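 further: KCNQ2 expressed in CHO cells; 0% = buffer control wells and 100% = XE-991 inhibitor control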
KCNQ1 KCNE1 spec: human KCNQ1/KCNE1 inhibition in KCNQ1 specificity screen; inhibition, % at 10 µM; AID 652147; KCNQ1/KCNE1 cells, FluxOR thallium flux fluorescence; hit rate 77% among 1,600; shares compounds with KCNQ1 block;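 active means mean percent inhibition of duplicate wells above the buffer-only control mean plus 3 SD of those controls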;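 further: 0% = buffer only wells and 100% = XE-991 inhibitor control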
Target sequence (P51787 whole entry, looked up): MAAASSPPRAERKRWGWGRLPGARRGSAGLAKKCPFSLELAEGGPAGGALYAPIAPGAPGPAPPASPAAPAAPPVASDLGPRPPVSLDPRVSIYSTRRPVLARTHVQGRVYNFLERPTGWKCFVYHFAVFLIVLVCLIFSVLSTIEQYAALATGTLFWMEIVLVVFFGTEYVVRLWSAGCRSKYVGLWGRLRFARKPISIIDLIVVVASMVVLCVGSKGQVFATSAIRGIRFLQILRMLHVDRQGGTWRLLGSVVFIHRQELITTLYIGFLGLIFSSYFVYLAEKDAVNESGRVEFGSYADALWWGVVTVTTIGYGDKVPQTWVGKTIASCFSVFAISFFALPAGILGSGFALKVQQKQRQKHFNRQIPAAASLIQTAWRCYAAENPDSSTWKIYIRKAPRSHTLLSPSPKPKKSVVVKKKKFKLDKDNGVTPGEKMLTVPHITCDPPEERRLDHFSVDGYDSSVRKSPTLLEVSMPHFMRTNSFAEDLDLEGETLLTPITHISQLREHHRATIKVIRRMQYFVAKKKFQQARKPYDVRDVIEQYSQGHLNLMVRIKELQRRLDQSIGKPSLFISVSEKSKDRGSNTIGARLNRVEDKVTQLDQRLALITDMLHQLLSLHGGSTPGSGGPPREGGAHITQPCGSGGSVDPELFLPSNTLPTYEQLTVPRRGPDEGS
KCNK9 inh conf: human KCNK9 inhibitor confirmation; shares compounds with KCNK9 block; HEK293 KCNK9 cells, FluxOR thallium flux fluorescence; inhibition, % at 10 µM; hit rate 43% among 4,900;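 active means thallium signal inhibited by more than 5 SD of the compound-free buffer control wells, on both duplicate plates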;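 further: 0% = assay buffer control wells without compound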
Kir2-1 spec: tests whether KCNK9 modulators also affect mouse Kir2.1. shares compounds with KCNK9 block. Kir2.1 cells, FluxOR thallium flux fluorescence. inhibition, % at 10 µM. hit rate 4% among 4,900. AID 492993;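 active means thallium signal drop more than 5 SD beyond the mean of the no-compound control wells, seen in both duplicate plates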;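 further: signal is fluorescence rise after thallium addition divided by baseline fluorescence; plate controls were assay buffer only for no effect and full block by chlorpromazine control for full effect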
KCNK9 uninduced: second check of KCNK9 modulator effects in non-induced HEK293 cells; shares compounds with KCNK9 block; FluxOR thallium flux; inhibition, % at 10 µM; hit rate 40% among 4,900;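 active means thallium signal drop beyond 5 SD of the untreated control mean, on both duplicate plates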;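 further: plate controls were buffer only IC0 wells for no effect and SID17386958 at its maximal inhibitory level for full effect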
KCNK3 confirm: confirmation of human KCNK3 two-pore domain potassium channel inhibitors. shares compounds with KCNK3 inh. CHO-KCNK3 thallium flux, FluxOR fluorescence; 0% buffer, 100% carvedilol maximal block. ratio percent of control, % at 10 µM. hit rate 99% among 2,400;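 active means ratio percent of control, averaged over triplicates, above buffer control mean plus 5 SD, cut at about 64% in these data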;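 further: ratio is the fluorescence rise from min to max over baseline after thallium stimulus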
KCNK3 uninduced: activity in cells without induced KCNK3 expression | thallium flux ratio (lower = more inhibition) at 10 µM | non-induced KCNK3 parental cells, FluxOR thallium flux; hits give low values | shares compounds with KCNK3 inh | hit rate 40% among 2,400;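 active means thallium flux ratio, averaged over three wells, more than 5 SD below the buffer control mean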;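 further: host cells are CHO cells without KCNK3 induction; ratio is peak minus trough fluorescence over baseline then normalized to buffer controls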
* = called active by the depositor; i = inactive; / = no result shown; + = active, no number.

SMILES	Kir21 inh	KCNK3 inh	KCNQ1 act	KCNK9 block	hERG protect	KCNQ1 block	KCNQ1 block val	CHO Tl flux	KCNQ2 inh	KCNQ1 KCNE1 spec	KCNK9 inh conf	Kir2-1 spec	KCNK9 uninduced	others
CN(CC(=O)NCc1ccc(F)cc1)CC(=O)Nc1ccc(Cl)c(C(F)(F)F)c1	0.28	-11*	i	i	-17	8*	104*	0.45	87%*	62%*	/	/	/	KCNQ1 ephys val=+;KCNK3 confirm=113*;KCNK3 uninduced=i
COCCN(CCOc1cc(C)cc(C)c1)Cc1ccc(Cl)cc1	-1.9	i	i	i	-9	i	/	/	/	/	i	i	i
FC(F)Sc1ccc(NC(=S)NC2CCCCC2)cc1	0.78	-10*	i	i	-20	10*	78*	0.53	i	36%*	/	/	/	KCNK3 confirm=104*;KCNK3 uninduced=i
CC(NC(=O)Nc1ccc([N+](=O)[O-])cc1)C(c1ccccc1)N1CCOCC1 (stereo unspecified)	-0.05	i	i	i	-12	i	/	/	/	/	/	/	/
Cc1onc(-c2c(Cl)cccc2Cl)c1C(=O)N1CCN(c2ccccc2)CC1	-1.9	i	i	i	-9	i	/	/	/	/	/	/	/
O=C(Nc1nc(-c2ccccn2)cs1)c1ccc(Cl)s1	-1.1	i	i	i	-3	i	/	/	/	/	/	/	/
Cc1cccc(N(Cc2ccccc2)C(=O)c2cc(S(=O)(=O)N3CCOCC3)ccc2Cl)c1	-1.4	i	i	i	-11	i	/	/	/	/	i	i	i
Nc1c(C(=O)c2ccccc2)sc2nsc(SCCN3CCCC3)c12	-3.5	i	i	i	-26	8*	108*	0.21*	i	144%*	45%*	36%*	73%*
CSc1cccc(NC(=O)N2CCc3ccc(NC(=O)c4ccccn4)cc3C2)c1	0.09	-11*	i	i	-12	6*	112*	0.48	104%*	178%*	/	/	/	KCNQ1 ephys val=i;KCNK3 confirm=112*;KCNK3 uninduced=0.16*
CC(=O)c1c(C)[nH]c(C(=O)Nc2ccc(C)c(S(=O)(=O)Nc3ccc(C)cc3C)c2)c1C	-0.33	-13*	i	-7.8*	-15	12*	142*	0.44	142%*	+	/	/	/	KCNQ1 ephys val=i;KCNK3 confirm=137*;KCNK3 uninduced=i
COc1cccc(OCC(=O)N(C)Cc2nc(-c3cccc(C)c3)no2)c1	-0.16	i	i	i	-4	i	/	/	/	/	i	i	i
CCc1nc(C)cn1S(=O)(=O)c1cc(F)ccc1OC	-10	i	i	i	-9	i	/	/	/	/	/	/	/
CCOc1ccccc1NC(=O)C(OC(=O)c1cc(C)oc1C)c1ccccc1 (stereo unspecified)	-1.3	i	i	-7.9*	-11	6*	82*	0.33*	105%*	86%*	/	/	/	KCNK3 confirm=106*;KCNK3 uninduced=i
COc1cccc(-c2nc(NC3CCCC3)c3ccccc3n2)c1O	-1.4	-13*	i	i	-8	9*	140*	0.32*	126%*	98%*	/	/	/	KCNK3 confirm=133*;KCNK3 uninduced=i
CCN(c1ccccc1)c1ncnc2c1cnn2-c1ccccc1	1.8	i	i	i	-23	i	/	/	/	/	i	i	i
CC(N=c1ccccn1C(=O)Nc1ccc(F)cc1)c1ccco1 (stereo unspecified)	-1.3	i	i	i	-5	i	/	/	/	/	/	/	/
CC(C)=CCc1c(O)cc(O)c2c1OC(c1ccc(O)cc1)CC2=O (stereo unspecified)	-6.4*	-15*	i	-12*	-10	9*	130*	0.35*	108%*	+	48%*	i	i	KCNK3 confirm=139*;KCNK3 uninduced=0.11*
COc1ccc(N2CCN(c3ncnc4scc(-c5ccc(F)cc5)c34)CC2)cc1	0.28	-11*	i	i	-11	8*	95*	0.36*	74%*	104%*	/	/	/	KCNK3 confirm=110*;KCNK3 uninduced=i
CCOC(=O)c1c(CSC(=N)N)n(C)c2cc(Br)c(OC(C)=O)cc12	-6.7	-8.8*	i	i	-20	8*	43*	0.52	60%*	78%*	/	/	/	KCNK3 confirm=117*;KCNK3 uninduced=0.14*
O=C(O)c1ccc(NC2=C(Cl)C(=O)c3ccccc3C2=O)cc1	-9.1*	-12*	i	-12*	-45	15*	167*	0.26*	118%*	+	/	/	/	KCNK3 confirm=137*;KCNK3 uninduced=0.092*
COc1cc(C2C(C#N)=C(C)NC(C)=C2C#N)cc(OC)c1OC	-0.05	i	i	i	-13	i	/	/	/	/	/	/	/
O=C1C2CC=CCC2C(=O)N1Cc1nnc(-c2ccc(Cl)cc2)o1 (stereo unspecified)	0.36	i	i	i	-18	i	/	/	/	/	/	/	/
Cc1sc2ncnc(N3CCC(C(=O)NNC(=O)COc4ccc(Cl)cc4)CC3)c2c1C	/	i	/	/	/	/	/	/	/	/	/	/	/
O=C(NC1CCCC1)c1ccc2c(c1)N(Cc1ccc(F)cc1)CCS2	-1.4	-9.3*	i	-14*	-12	9*	76*	0.39	98%*	90%*	74%*	i	42%*	KCNK3 confirm=96*;KCNK3 uninduced=i
COC(=O)c1ccc(NC(=S)NC2CCc3ccccc32)cc1 (stereo unspecified)	0.12	-8.8*	i	i	-9	7*	68*	0.52	65%*	58%*	/	/	/	KCNK3 confirm=93*;KCNK3 uninduced=i
